Values after ≈ are worked out from the molar mass of the structure shown.
How the values were obtained:
Assay type in all cases: functional, cell-based
HeLa = assay: Cytotoxicity against human HeLa cells assessed as cell growth inhibition after 72 hrs by MTT assay
Summary of the method: (§1)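 MTT growth assay in human cancer lines (MCF-7, HepG2, BGC-823, HeLa, A549), 72 h after treatment; 5-fluorouracil as reference. IC50 (μg/mL) taken as concentration giving 50% growth inhibition versus untreated control.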

HepG2 = assay: Cytotoxicity against human HepG2 cells assessed as cell growth inhibition after 72 hrs by MTT assay; settings: HepG2, 72 h; summary of the method: as §1
A549 = assay: Cytotoxicity against human A549 cells assessed as cell growth inhibition after 72 hrs by MTT assay; settings: A549, 72 h; summary of the method: as §1
[1] = Cytotoxicity against human BCG823 cells assessed as cell growth inhibition after 72 hrs by MTT assay; settings: BCG823, 72 h; summary of the method: as §1
MCF7 = assay: Cytotoxicity against human MCF7 cells assessed as cell growth inhibition after 72 hrs by MTT assay; settings: MCF7, 72 h; summary of the method: as §1

`CN(C(=O)NC(=O)c1ccccc1F)c1nc(C(F)(F)F)c(C(=O)N/N=C/c2cc(C(F)(F)F)cc(C(F)(F)F)c2)s1` gave an IC50 (HeLa) of 4.98 µg/mL (≈ 7.91 µM), an IC50 (HepG2) of 4.47 µg/mL (≈ 7.1 µM) and an IC50 (A549) of 5.43 µg/mL (≈ 8.63 µM). For the same compound, the IC50 [1] was 4.23 µg/mL (≈ 6.72 µM) and the IC50 (MCF7) was 6.16 µg/mL (≈ 9.79 µM).

In the case of `CN(C(=O)NC(=O)c1cccc(C(F)(F)F)c1)c1nc(C(F)(F)F)c(C(=O)N/N=C/c2cccc(C(F)(F)F)c2)s1`, the IC50 (HeLa) is reported as 4.81 µg/mL (≈ 7.87 µM), the IC50 (HepG2) is reported as 5.79 µg/mL (≈ 9.47 µM) and the IC50 (A549) is reported as 8.16 µg/mL (≈ 13.3 µM). For the same compound, the IC50 [1] was 4.6 µg/mL (≈ 7.52 µM) and the IC50 (MCF7) was 3.7 µg/mL (≈ 6.05 µM).

In the case of `Cc1nc(N(C)C(=O)NC(=O)c2c(F)cccc2F)sc1C(=O)N/N=C/c1ccccc1Cl`, the IC50 (HepG2) is reported as > 100 µg/mL.

With `Cc1nc(N(C)C(=O)NC(=O)c2c(F)cccc2F)sc1C(=O)N/N=C/c1ccc(Cl)cc1` the IC50 (HepG2) was > 100 µg/mL.

For `CN(C(=O)NC(=O)c1cccc(C(F)(F)F)c1)c1nc(C(F)(F)F)c(C(=O)N/N=C/c2ccccc2C(F)(F)F)s1`, the IC50 (HeLa) was 7.37 µg/mL (≈ 12.1 µM), the IC50 (HepG2) was 10.4 µg/mL (≈ 17 µM) and the IC50 (A549) was 12.1 µg/mL (≈ 19.8 µM). For the same compound, the IC50 [1] was 7.29 µg/mL (≈ 11.9 µM) and the IC50 (MCF7) was 7.69 µg/mL (≈ 12.6 µM).

Compound `CN(C(=O)NC(=O)c1ccc(F)c(F)c1)c1nc(C(F)(F)F)c(C(=O)N/N=C/c2ccc([N+](=O)[O-])cc2)s1` has an IC50 (HeLa) of 5.08 µg/mL (≈ 9.13 µM), an IC50 (HepG2) of 6.23 µg/mL (≈ 11.2 µM) and an IC50 (A549) of 5.78 µg/mL (≈ 10.4 µM). It also gave an IC50 [1] of 2.99 µg/mL (≈ 5.37 µM) and an IC50 (MCF7) of 4.81 µg/mL (≈ 8.64 µM).

For `CN(C(=O)NC(=O)c1c(F)cccc1F)c1nc(C(F)(F)F)c(C(=O)N/N=C/c2cccc(C(F)(F)F)c2)s1`, the IC50 (HeLa) was 21.6 µg/mL (≈ 37.3 µM), the IC50 (HepG2) was 27.9 µg/mL (≈ 48.1 µM) and the IC50 (A549) was 27.6 µg/mL (≈ 47.6 µM). The IC50 [1] was 25.9 µg/mL (≈ 44.6 µM) and the IC50 (MCF7) was 21.8 µg/mL (≈ 37.6 µM).

With `Cc1nc(N(C)C(=O)NC(=O)c2c(F)cccc2F)sc1C(=O)N/N=C/c1ccc(F)cc1` the IC50 (HepG2) was > 100 µg/mL.

Compound `CN(C(=O)NC(=O)c1c(Cl)cccc1Cl)c1nc(C(F)(F)F)c(C(=O)N/N=C/c2ccccc2C(F)(F)F)s1` has an IC50 (HeLa) of 5.23 µg/mL (≈ 8.54 µM), an IC50 (HepG2) of 8.95 µg/mL (≈ 14.6 µM) and an IC50 (A549) of 12 µg/mL (≈ 19.6 µM). It also gave an IC50 [1] of 4.12 µg/mL (≈ 6.73 µM) and an IC50 (MCF7) of 6.24 µg/mL (≈ 10.2 µM).

Work on `Cc1nc(N(C)C(=O)NC(=O)c2c(F)cccc2F)sc1C(=O)N/N=C/c1cccc(C(F)(F)F)c1` yielded an IC50 (HeLa) of 26.8 µg/mL (≈ 51 µM), an IC50 (HepG2) of 31.6 µg/mL (≈ 60.1 µM) and an IC50 (A549) of 30.3 µg/mL (≈ 57.7 µM). It also gave an IC50 [1] of 32.6 µg/mL (≈ 62.1 µM) and an IC50 (MCF7) of 28.1 µg/mL (≈ 53.6 µM).

Compound `CN(C(=O)NC(=O)c1cccc(C(F)(F)F)c1)c1nc(C(F)(F)F)c(C(=O)N/N=C/c2cc(C(F)(F)F)cc(C(F)(F)F)c2)s1` has an IC50 (HeLa) of 5.34 µg/mL (≈ 7.86 µM), an IC50 (HepG2) of 5.38 µg/mL (≈ 7.92 µM) and an IC50 (A549) of 8.2 µg/mL (≈ 12.1 µM). It also gave an IC50 [1] of 5.23 µg/mL (≈ 7.7 µM) and an IC50 (MCF7) of 6.08 µg/mL (≈ 8.95 µM).

With `Cc1nc(N(C)C(=O)NC(=O)c2ccc(Cl)cc2Cl)sc1C(=O)N/N=C/c1ccc(C(F)(F)F)cc1` the IC50 (HeLa) was 20.3 µg/mL (≈ 36.4 µM), the IC50 (HepG2) was > 100 µg/mL and the IC50 (A549) was 30.2 µg/mL (≈ 54.1 µM). For the same compound, the IC50 [1] was 38 µg/mL (≈ 68 µM) and the IC50 (MCF7) was 24.5 µg/mL (≈ 43.9 µM).

With `CN(C(=O)NC(=O)c1ccc(C(F)(F)F)cc1)c1nc(C(F)(F)F)c(C(=O)N/N=C/c2cc(C(F)(F)F)cc(C(F)(F)F)c2)s1` the IC50 (HeLa) was 5.78 µg/mL (≈ 8.51 µM), the IC50 (HepG2) was 8.35 µg/mL (≈ 12.3 µM) and the IC50 (A549) was 5.9 µg/mL (≈ 8.68 µM). The IC50 [1] was 1.77 µg/mL (≈ 2.61 µM) and the IC50 (MCF7) was 7.37 µg/mL (≈ 10.8 µM).

In the case of `CN(C(=O)NC(=O)c1c(F)cccc1F)c1nc(C(F)(F)F)c(C(=O)N/N=C/c2ccc(C(F)(F)F)cc2)s1`, the IC50 (HeLa) is reported as 30.6 µg/mL (≈ 52.8 µM), the IC50 (HepG2) is reported as 49.6 µg/mL (≈ 85.6 µM) and the IC50 (A549) is reported as 40.1 µg/mL (≈ 69.2 µM). It also gave an IC50 [1] of 34.9 µg/mL (≈ 60.2 µM) and an IC50 (MCF7) of 35.3 µg/mL (≈ 61 µM).

With `CN(C(=O)NC(=O)c1ccccc1F)c1nc(C(F)(F)F)c(C(=O)N/N=C/c2ccccc2C(F)(F)F)s1` the IC50 (HeLa) was 10.1 µg/mL (≈ 18 µM), the IC50 (HepG2) was 5.39 µg/mL (≈ 9.6 µM) and the IC50 (A549) was 6.32 µg/mL (≈ 11.3 µM). It also gave an IC50 [1] of 4.67 µg/mL (≈ 8.32 µM) and an IC50 (MCF7) of 12.2 µg/mL (≈ 21.8 µM).

In the case of `CN(C(=O)NC(=O)c1ccc(Cl)cc1Cl)c1nc(C(F)(F)F)c(C(=O)N/N=C/c2cc(C(F)(F)F)cc(C(F)(F)F)c2)s1`, the IC50 (HeLa) is reported as > 100 µg/mL, the IC50 (HepG2) is reported as > 100 µg/mL and the IC50 (A549) is reported as > 100 µg/mL. The IC50 [1] was > 100 µg/mL and the IC50 (MCF7) was > 100 µg/mL.

In the case of `Cc1nc(N(C)C(=O)NC(=O)c2c(F)cccc2F)sc1C(=O)N/N=C/c1cc(C(F)(F)F)cc(C(F)(F)F)c1`, the IC50 (HeLa) is reported as 12.2 µg/mL (≈ 20.6 µM), the IC50 (HepG2) is reported as 11.4 µg/mL (≈ 19.1 µM) and the IC50 (A549) is reported as 13 µg/mL (≈ 21.9 µM). The IC50 [1] was 14.1 µg/mL (≈ 23.7 µM) and the IC50 (MCF7) was 11.6 µg/mL (≈ 19.6 µM).

`CN(C(=O)NC(=O)c1ccccc1F)c1nc(C(F)(F)F)c(C(=O)N/N=C/c2ccc(C(F)(F)F)cc2)s1` gave an IC50 (HeLa) of 3.97 µg/mL (≈ 7.07 µM), an IC50 (HepG2) of 4.56 µg/mL (≈ 8.12 µM) and an IC50 (A549) of 5.68 µg/mL (≈ 10.1 µM). It also gave an IC50 [1] of 3.87 µg/mL (≈ 6.89 µM) and an IC50 (MCF7) of 4.98 µg/mL (≈ 8.87 µM).

`CN(C(=O)NC(=O)c1ccc(Cl)cc1Cl)c1nc(C(F)(F)F)c(C(=O)N/N=C/c2cccc(C(F)(F)F)c2)s1` gave an IC50 (HeLa) of 9.6 µg/mL (≈ 15.7 µM), an IC50 (HepG2) of 11.2 µg/mL (≈ 18.3 µM) and an IC50 (A549) of 10.5 µg/mL (≈ 17.2 µM). The IC50 [1] was 6.11 µg/mL (≈ 9.98 µM) and the IC50 (MCF7) was 10.7 µg/mL (≈ 17.5 µM).

In the case of `CN(C(=O)NC(=O)c1ccc([N+](=O)[O-])cc1)c1nc(C(F)(F)F)c(C(=O)N/N=C/c2ccc([N+](=O)[O-])cc2)s1`, the IC50 (HeLa) is reported as 8.42 µg/mL (≈ 14.9 µM), the IC50 (HepG2) is reported as 12.3 µg/mL (≈ 21.8 µM) and the IC50 (A549) is reported as 8.98 µg/mL (≈ 15.9 µM). It also gave an IC50 [1] of 7.45 µg/mL (≈ 13.2 µM) and an IC50 (MCF7) of 9.24 µg/mL (≈ 16.3 µM).

`COc1ccc(/C=N/NC(=O)c2sc(N(C)C(=O)NC(=O)c3c(F)cccc3F)nc2C)cc1` gave an IC50 (HepG2) of 22.7 µg/mL (≈ 46.5 µM).
